Measured values gathered from unrelated publications.
Protocols differ between the studies behind these lines.
RPS6KA4: Ribosomal protein S6 kinase alpha-4 (RPS6KA4, Homo sapiens, UniProt O75676)
RPS6KA4 N-terminal kinase domain: Ribosomal protein S6 kinase alpha-4, N-terminal kinase domain (RPS6KA4, Homo sapiens, UniProt O75676)
RPS6KA4 C-terminal kinase domain: Ribosomal protein S6 kinase alpha-4, C-terminal kinase domain (RPS6KA4, Homo sapiens, UniProt O75676)

SMILES	target	assay	setting	endpoint	result
CCCOc1ccc(OC)c(F)c1C(=O)c1ccc(C(=O)N[C@@H]2CNC[C@H]2NC(=O)c2ccc3[nH]ncc3c2)cc1	RPS6KA4	enzyme activity, inhibitor	10 µM	remaining activity	4%
Cc1cc(-n2nc(Cc3cc(F)cc(C(F)(F)F)c3)nc2C)ccc1C(N)=O	RPS6KA4 N-terminal kinase domain	cell-free assay, competition with immobilised ligand	1 µM	remaining binding	95%
CC(C)(C)c1nc(-c2cccc(NS(=O)(=O)c3c(F)cccc3F)c2F)c(-c2ccnc(N)n2)s1	RPS6KA4	enzyme activity, inhibitor, radiometric	1 µM	remaining activity	86%
O=C1Nc2ccc(Cl)cc2C1=Cc1cc(Cl)c(O)c(Cl)c1	RPS6KA4	cell-free assay	0.5 µM	remaining signal	98%
Cc1sc(C(=O)NC2COC2)cc1-n1cc(NC(=O)Nc2c(F)cccc2Cl)cn1	RPS6KA4	enzyme activity, inhibitor	10 µM	remaining activity	105%
O=C(Nc1cccnn1)N1CCC(=Cc2cccc(Oc3ccc(C(F)(F)F)cn3)c2)CC1	RPS6KA4 N-terminal kinase domain	cell-free assay, competition with immobilised ligand	1 µM	remaining binding	98%
Cn1cncc1C1=CN(c2ncnc3[nH]cnc23)CCS1	RPS6KA4	enzyme activity, inhibitor, radiometric	2 µM	inhibition	75.5%
CCN(CC)CCNC(=O)c1c(C)[nH]c(/C=C2\C(=O)Nc3ccc(F)cc32)c1C	RPS6KA4	cell-free assay	0.5 µM	remaining signal	50.8%
CN1CC(Oc2cnc(C#N)cc2-c2ccn3nc(NC(=O)C4CC4)cc3c2)C1	RPS6KA4	enzyme activity, inhibitor	1 µM	inhibition	-1%
CN(C)c1nccc(-c2cnn3ncccc23)n1	RPS6KA4 N-terminal kinase domain	binding, competition with immobilised ligand	1 µM	remaining binding	82%
Cc1nc(C2CCN(C(=O)c3ccc(OC(F)(F)F)cc3N)CC2)c2ncc(N3CCN(C)CC3)cc2n1	RPS6KA4 N-terminal kinase domain	cell-free assay, competition with immobilised ligand	1 µM	remaining binding	100%
CC(C)c1ccc(NC(=O)c2cccs2)c(-c2nc3ccccc3[nH]c2=O)c1	RPS6KA4	enzyme activity, inhibitor	1 µM	activity vs control	96%
CC(=O)N1CCC(c2ccc(C(=O)NC(=N)N)cc2C(F)(F)F)CC1	RPS6KA4 C-terminal kinase domain	cell-free assay, competition with immobilised ligand	1 µM	remaining binding	100%
CN(C)c1nccc(-c2cnc3ncccn23)n1	RPS6KA4 N-terminal kinase domain	binding, competition with immobilised ligand	1 µM	remaining binding	80%
CCOc1cc(-c2nncn2C)ccc1Nc1ncc2cc(C)nc(NCC(C)(C)C)c2n1	RPS6KA4	enzyme activity, inhibitor, FRET	1 µM	inhibition	< 15%
Cc1cc(C)c(-n2ccn3nc(-c4cccnc4)cc23)cc1NC(=O)c1cc(C#N)cc(S(F)(F)(F)(F)F)c1	RPS6KA4 N-terminal kinase domain	cell-free assay, competition with immobilised ligand	0.1 µM	remaining binding	100%

SMILES	target	assay	setting	endpoint	result
N[C@H]1CCN(c2nccc(-c3cnn4ncccc34)n2)C1	RPS6KA4 N-terminal kinase domain	binding, competition with immobilised ligand	1 µM	remaining binding	91%
Cc1cc(NC(=O)c2cccc3cc(-c4cccc5[nH]nc(N)c45)ccc23)ccc1F	RPS6KA4	enzyme activity, inhibitor	0.1 µM	activity vs control	103%
CCS(=O)(=O)c1cc2cc(C[C@@](O)(CC(C)(C)c3ccc(F)cc3C(N)=O)C(F)(F)F)[nH]c2cn1	RPS6KA4 N-terminal kinase domain	cell-free assay, competition with immobilised ligand	1 µM	remaining binding	78%
C[C@@H]1CCN(c2nccc(-c3cnn4ncccc34)n2)C1	RPS6KA4 N-terminal kinase domain	binding, competition with immobilised ligand	1 µM	remaining binding	60%
CC/C(=N\NC(=O)NCc1cccc(O)c1)c1ccc(O)c(C)c1O	RPS6KA4	enzyme activity, inhibitor	0.1 µM	inhibition	59.4%
CCCS(=O)(=O)Nc1ccc(F)c(C(=O)c2c[nH]c3ncc(-c4ccc(Cl)cc4)cc23)c1F	RPS6KA4	enzyme activity, inhibitor	1 µM	inhibition	< 10%
O=C(Nc1cnn(-c2csc(C(=O)NC3COC3)c2)c1)Nc1ccccc1Cl	RPS6KA4	enzyme activity, inhibitor	5 µM	remaining activity	90.7%
CNc1cccc2cc(C(=O)Nc3ccc(C(=O)O)cc3)c(=O)[nH]c12	RPS6KA4	enzyme activity, inhibitor	10 µM	inhibition	8.2%
Clc1ccc(Nc2nnc(Cc3ccncc3)c3ccccc23)cc1	RPS6KA4	cell-free assay	0.5 µM	remaining signal	98%
Nc1ncnc2occ(-c3ccc(NC(=O)Nc4cc(C(F)(F)F)ccc4F)cc3)c12	RPS6KA4 N-terminal kinase domain	cell-free assay, inhibitor	20 µM	remaining signal	2.1%
Cc1nc(Cc2cccc(C(F)(F)F)c2)sc1-c1ccc(C(N)=O)nc1	RPS6KA4 C-terminal kinase domain	cell-free assay, competition with immobilised ligand	1 µM	remaining binding	100%
O=C1NC(=O)c2cc(Nc3ccc(F)cc3)c(Nc3ccc(F)cc3)cc21	RPS6KA4	cell-free assay	0.5 µM	remaining signal	102%
c1ccc(CNc2nc(N3CCOc4ccccc43)nc3c2CCCC3)cc1	RPS6KA4 N-terminal kinase domain	target engagement in cells, inhibitor, chemoproteomics	20 mM	inhibition	2.6%
CC(C)CC(=O)N1CCc2nc(-c3ccc(Br)cc3)nc(N(C)Cc3ccccc3)c2C1	RPS6KA4 N-terminal kinase domain	cell-free assay, competition with immobilised ligand	0.1 µM	remaining binding	74%
COc1cc2ncnc(Nc3ccc(Oc4ccccc4)cc3C)c2cc1OC	RPS6KA4	enzyme activity, inhibitor	1 µM	inhibition	1%
